For 45 compounds, IC50, inhibition in vivo and Duration results are on record in ChEMBL document CHEMBL1126899, “Nonpeptide angiotensin II antagonists derived from 1H-pyrazole-5-carboxylates and 4-aryl-1H-imidazole-5-carboxylates” (J Med Chem, 1993).

Assay [1] addresses T1, Type-1 angiotensin II receptor (Oryctolagus cuniculus, UniProt P34976).
T1 sequence (P34976 whole entry): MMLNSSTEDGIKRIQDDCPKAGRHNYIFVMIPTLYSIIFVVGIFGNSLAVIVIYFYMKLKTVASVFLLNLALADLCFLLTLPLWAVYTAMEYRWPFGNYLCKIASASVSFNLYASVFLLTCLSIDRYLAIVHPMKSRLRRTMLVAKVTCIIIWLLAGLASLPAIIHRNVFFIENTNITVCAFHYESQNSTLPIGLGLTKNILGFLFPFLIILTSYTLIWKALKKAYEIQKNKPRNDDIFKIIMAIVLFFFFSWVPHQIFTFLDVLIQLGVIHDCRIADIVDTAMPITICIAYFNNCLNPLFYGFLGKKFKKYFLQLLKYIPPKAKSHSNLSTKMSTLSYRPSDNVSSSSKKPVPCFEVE
Put plainly: Evaluation of Angiotensin II antagonistic activity by displacement of [125I]-Sar Ile-AII at the rabbit aorta Angiotensin II receptor, type 1. Type of assay: tissue-based. The method in brief:
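Rabbit aorta membranes, run without BSA. Competition against [¹²⁵I]Sar¹Ile⁸-AII, in duplicate tubes. Some values are means of two or more separate assays. Standard error is estimated at <30% of the mean.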
Background: In a radioligand displacement assay an active substance lowers the binding of a labelled ligand.

In assay [2] the test system is Rattus norvegicus. Put plainly: Peak percent inhibition of Angiotensin II pressor response in conscious, normotensive rats at 1 mg/kg iv. It counts as functional. The method, boiled down: (§1)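 Male Sprague-Dawley rats (300–400 g), conscious, catheterized for iv dosing and for arterial pressure and heart rate. Compound given iv or po; PEG 400 vehicle in some oral cases. AII 0.1 μg/kg iv boluses at set intervals afterward. % inhibition of the MAP rise was calculated at each time point, and the peak was taken. Averaged from at least two rats unless noted.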

Assay [3] concerns Rattus norvegicus. Put plainly: Peak percent inhibition of Angiotensin II pressor response in conscious, normotensive rats at 1 mg/kg po. It counts as functional. The method, boiled down: as §1
Assay [4] has as its system Rattus norvegicus. Description: Time to produce onset of action for inhibition of Angiotensin II pressor response in conscious, normotensive rats at 1 mg/kg po. It counts as functional. The method in brief: (§2)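 Conscious male Sprague-Dawley rats (300–400 g), instrumented for iv dosing and arterial pressure. A single iv or po bolus of compound (PEG 400 for some oral doses), then repeated AII challenges at 0.1 μg/kg iv. […] Averaged from at least two rats unless noted.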

Assay [5] concerns Rattus norvegicus. Description: Time to produce onset of action for inhibition of Angiotensin II pressor response in conscious, normotensive rats at 1 mg/kg iv. It counts as functional. The method in brief: as §2
The test system of assay [6] is Rattus norvegicus. Description: Time to produce onset of action for inhibition of Angiotensin II pressor response in conscious, normotensive rats at 0.1 mg/kg iv. Type of assay: functional. The method, boiled down:
as §2

The subject of assay [7] is Rattus norvegicus. Description: Peak percent inhibition of Angiotensin II pressor response in conscious, normotensive rats at 0.1 mg/kg iv. It counts as functional. The method, boiled down:
as §1

The subject of assay [8] is Rattus norvegicus. Description: Time to produce onset of action for inhibition of Angiotensin II pressor response in conscious, normotensive rats at 0.3 mg/kg po. Type of assay: functional. The method in brief:
as §2

Assay [9] deals with Rattus norvegicus. Description: Peak percent inhibition of Angiotensin II pressor response in conscious, normotensive rats at 0.3 mg/kg po. It counts as functional. The method in brief: as §1

pIC50: −log10 of the molar value. Some results are limits rather than exact numbers.

Consider `CCCCc1nn(CC(F)(F)F)c(C(=O)OCC)c1Cc1ccc(-c2ccccc2-c2nn[nH]n2)cc1`, for which, in assay [1], the pIC50 was 7.52. On the same count and under the same terms, under `CCCc1nn(-c2c(Cl)cccc2Cl)c(C(=O)OCC)c1Cc1ccc(-c2ccccc2-c2nn[nH]n2)cc1` stands 7.70. In assay [1], `CCCCc1nn(-c2cccc(Cl)c2)c(C(=O)O)c1Cc1ccc(-c2ccccc2-c2nn[nH]n2)cc1` had a negative-log IC50 (pIC50) of 8.64. Take `CCCCc1nn(-c2ccccc2Cl)c(C(=O)OCC)c1Cc1ccc(-c2ccccc2-c2nn[nH]n2)cc1`: the inhibition in vivo at 1 mg/kg in [2] turned out to be 43%; in [3] it was 50%. In assay [4], this compound displayed a Duration of over 2.5 h. Besides, the pIC50 in assay [1] was 7.89. Compound `CCCCc1nn(-c2cccc(Cl)c2Cl)c(C(=O)O)c1Cc1ccc(-c2ccccc2-c2nnn[nH]2)cc1` gave a pIC50 in [1] of 9.11.

In [1], `CCCCc1nn(-c2ccccc2-c2ccccc2)c(C(=O)OCC)c1Cc1ccc(-c2ccccc2-c2nn[nH]n2)cc1` gave a negative logarithm of the IC50 (pIC50) of 7.64. As for `CCCCc1nn(-c2ccccc2[N+](=O)[O-])c(C(=O)OCC)c1Cc1ccc(-c2ccccc2-c2nnn[nH]2)cc1`, the pIC50 in [1] was 8.02. As for `CCCCc1nn(-c2ccccc2C(F)(F)F)c(C(=O)O)c1Cc1ccc(-c2ccccc2-c2nn[nH]n2)cc1`, testing at 1 mg/kg in [2] gave an inhibition in vivo of 100%. In addition, the Duration stood at 5.3 h in [5] and 3.5 h in assay [6]. Moreover, in assay [7], the inhibition in vivo at 0.1 mg/kg was found to be 57%. Moreover, the negative logarithm of the IC50 (pIC50) in assay [1] was 9.62. In turn, `CCCc1nn(-c2ccccc2C(F)(F)F)c(C(=O)OCC)c1Cc1ccc(-c2ccccc2-c2nnn[nH]2)cc1` had a pIC50 in [1] of 7.25.

For `CCCCc1n[nH]c(C(=O)OCC)c1Cc1ccc(-c2ccccc2-c2nn[nH]n2)cc1`, the inhibition in vivo at 1 mg/kg in assay [2] amounted to 80%. In assay [5], this compound returned a Duration of over 5 h. Further, in assay [1], the pIC50 was 6.89. In turn, `CCCCc1nn(CCc2ccccc2)c(C(=O)O)c1Cc1ccc(-c2ccccc2-c2nn[nH]n2)cc1` came in with an inhibition in vivo at 1 mg/kg in [2] of 95%. For the same compound, the Duration in [5] is over 24 h. In [1], this compound showed a pIC50 of 9.62. Compound `CCCCc1nn(CC(F)(F)F)c(C(=O)O)c1Cc1ccc(-c2ccccc2-c2nn[nH]n2)cc1` had a pIC50 in assay [1] of 9.28. Still for that read-out and setting: for `CCCCc1nn(-c2cccc(Cl)c2Cl)c(C(=O)OCC)c1Cc1ccc(-c2ccccc2-c2nnn[nH]2)cc1` the value was 7.05; for `CCCc1nn(Cc2ccccc2)c(C(=O)OCC)c1Cc1ccc(-c2ccccc2-c2nn[nH]n2)cc1`, 7.66. For the compound `CCCCc1nn(-c2ccc(OC)cc2)c(C(=O)OCC)c1Cc1ccc(-c2ccccc2-c2nnn[nH]2)cc1`, the pIC50 in assay [1] is 7.70. In [1], `CCCCc1nn(-c2ccc(OC)cc2)c(C(=O)O)c1Cc1ccc(-c2ccccc2-c2nn[nH]n2)cc1` had a pIC50 of 9.10. In assay [1], `CCCCc1nn(-c2ccc(Cl)cc2Cl)c(C(=O)OCC)c1Cc1ccc(-c2ccccc2-c2nnn[nH]2)cc1` gave a pIC50 of 8.17. With `CCCCc1nn(Cc2ccccc2)c(C(=O)OCC)c1Cc1ccc(-c2ccccc2-c2nnn[nH]2)cc1`, the pIC50 in [1] was under 7.00.

`CCCCc1nn(-c2c(Cl)cccc2Cl)c(C(=O)O)c1Cc1ccc(-c2ccccc2-c2nn[nH]n2)cc1`: the inhibition in vivo at 1 mg/kg in [3] is 79%. In addition, the Duration in assay [4] and in assay [6] was over 4.5 h in each case. The inhibition in vivo at 0.1 mg/kg in assay [7] was 80%. For the same compound, in assay [1], the pIC50 was 9.74.

In [1], `CCCCc1nn(-c2ccc(Cl)cc2)c(C(=O)OCC)c1Cc1ccc(-c2ccccc2-c2nn[nH]n2)cc1` gave a pIC50 of 7.00.

Regarding `CCCCc1nn(-c2ccccc2[N+](=O)[O-])c(C(=O)O)c1Cc1ccc(-c2ccccc2-c2nnn[nH]2)cc1`, the pIC50 in [1] is 8.77. Still for that read-out and setting: under `CCCCc1nc(-c2ccccc2)c(C(=O)OCC)n1Cc1ccc(-c2ccccc2-c2nn[nH]n2)cc1` stands 7.39. With `CCCc1nn(-c2c(Cl)cccc2Cl)c(C(=O)O)c1Cc1ccc(-c2ccccc2-c2nn[nH]n2)cc1`, the inhibition in vivo at 1 mg/kg in assay [2] was determined as 100%; in [3] it was 87%. For the same compound, the Duration in assay [5] was over 6 h; in assay [4] it was over 23 h; in assay [6], 5.4 h; in assay [8], over 3 h. The same compound yielded an inhibition in vivo at 0.1 mg/kg in assay [7] of 60%. Besides, the pIC50 in assay [1] is 9.16. Moreover, 0.3 mg/kg produced 56% inhibition in vivo in assay [9]. For the compound `CCCCc1nn(-c2ccc(Cl)cc2Cl)c(C(=O)O)c1Cc1ccc(-c2ccccc2-c2nn[nH]n2)cc1`, in assay [1], the negative logarithm of the IC50 (pIC50) is 9.22.

The compound `CCCCc1nn(-c2ccccc2)c(C(=O)OCC)c1Cc1ccc(-c2ccccc2-c2nnn[nH]2)cc1` gave a pIC50 in assay [1] of 7.09. Turning to `CCCCc1nn(-c2cc(Cl)ccc2Cl)c(C(=O)OCC)c1Cc1ccc(-c2ccccc2-c2nn[nH]n2)cc1`, the pIC50 in [1] is 6.98.

As to `CCCCc1nn(-c2c(Cl)cc(Cl)cc2Cl)c(C(=O)O)c1Cc1ccc(-c2ccccc2-c2nnn[nH]2)cc1`, the pIC50 in assay [1] is 9.30.

With `CCCCc1nn(-c2ccc(Cl)cc2)c(C(=O)O)c1Cc1ccc(-c2ccccc2-c2nn[nH]n2)cc1`, the pIC50 in assay [1] is 8.89. In the case of `CCCc1[nH]nc(C(=O)OCC)c1Cc1ccc(-c2ccccc2-c2nnn[nH]2)cc1`, the negative logarithm of the IC50 (pIC50) in assay [1] was 6.80. In [1], `CCCCc1nn(-c2cc(Cl)ccc2Cl)c(C(=O)O)c1Cc1ccc(-c2ccccc2-c2nnn[nH]2)cc1` showed a pIC50 of 8.49.

The compound `CCCCc1nn(-c2ccccn2)c(C(=O)O)c1Cc1ccc(-c2ccccc2-c2nn[nH]n2)cc1` showed a pIC50 in [1] of 8.77. As to `CCCc1nn(CC(F)(F)F)c(C(=O)OCC)c1Cc1ccc(-c2ccccc2-c2nnn[nH]2)cc1`, the pIC50 in assay [1] was 7.12.

`CCOC(=O)c1c(Cc2ccc(-c3ccccc3-c3nnn[nH]3)cc2)c(CC2CC2)nn1-c1c(Cl)cccc1Cl`: the pIC50 in [1] is 7.12. For `CCCc1nc(C(F)(F)C(F)(F)F)c(C(=O)O)n1Cc1ccc(-c2ccccc2-c2nnn[nH]2)cc1`, in assay [1], the pIC50 was 8.96.

`CCCCc1nn(-c2c(Cl)cc(Cl)cc2Cl)c(C(=O)OCC)c1Cc1ccc(-c2ccccc2-c2nn[nH]n2)cc1` showed a pIC50 in assay [1] of 7.43. On the same count and under the same terms, for `O=C(O)c1c(Cc2ccc(-c3ccccc3-c3nn[nH]n3)cc2)c(CC2CC2)nn1-c1c(Cl)cccc1Cl` the value was 8.43; for `CCCCc1nn(CC)c(C(=O)O)c1Cc1ccc(-c2ccccc2-c2nn[nH]n2)cc1`, 8.57.

Consider `CCCCc1nn(-c2ccccc2C)c(C(=O)O)c1Cc1ccc(-c2ccccc2-c2nn[nH]n2)cc1`, for which, in [1], the pIC50 is 9.34. As for `CCCCc1nn(-c2ccccc2C)c(C(=O)OCC)c1Cc1ccc(-c2ccccc2-c2nn[nH]n2)cc1`, the pIC50 in [1] is 7.89. In assay [1], `CCCCc1nn(-c2ccccc2-c2ccccc2)c(C(=O)O)c1Cc1ccc(-c2ccccc2-c2nnn[nH]2)cc1` showed a pIC50 of 9.19.

Compound `CCCCc1nn(-c2ccccn2)c(C(=O)OCC)c1Cc1ccc(-c2ccccc2-c2nnn[nH]2)cc1` had a negative-log IC50 (pIC50) in assay [1] of 7.74. Take `CCCCc1nn(-c2ccccc2C(F)(F)F)c(C(=O)OCC)c1Cc1ccc(-c2ccccc2-c2nnn[nH]2)cc1`: the pIC50 in assay [1] was 7.68. Compound `CCCCc1nn(-c2ccc(OC)cc2[N+](=O)[O-])c(C(=O)O)c1Cc1ccc(-c2ccccc2-c2nnn[nH]2)cc1` gave a pIC50 in assay [1] of 8.60. `CCCCc1nn(-c2cccc(Cl)c2)c(C(=O)OCC)c1Cc1ccc(-c2ccccc2-c2nn[nH]n2)cc1` showed a pIC50 in [1] of 7.26. In turn, `CCCCc1nn(-c2c(Cl)cccc2Cl)c(C(=O)OCC)c1Cc1ccc(-c2ccccc2-c2nnn[nH]2)cc1` showed a pIC50 in assay [1] of 8.10.

As usually defined, the pIC50 is the IC50 on a negative log10 scale, so that one unit is a factor of ten. A higher pIC50 goes with a small IC50. One may read the inhibition in vivo as the percentage by which the read-out fell short of the control.
